Active and inactive are the calls of the source. The rule behind the calls is not given here.
Key:
[1] = molecular target: T1, Protein cereblon/Androgen receptor (Homo sapiens, UniProt P10275+Q96SW2); experiment: Protac activity at CRBN/AR in human LNCaP cells assessed as AR degradation at 0.1 uM by western blotting analysis relative to control; assay type: cell-based
In short: (§1)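 LNCaP (IMDM) or 22RV1 (RPMI 1640) cells with 10% FBS at 37 °C, 5% CO2, treated with DMSO vehicle as control. Cells lysed in RIPA buffer (50 mM Tris-HCl pH 7.5, 150 mM NaCl, 1% Triton X-100, 0.1% SDS, 0.5% deoxycholate, protease inhibitors). Protein quantified by Bradford assay. Immunoblotted for AR with tubulin as loading control, HRP chemiluminescence detection.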
Target sequence in this assay (P10275 whole entry, looked up): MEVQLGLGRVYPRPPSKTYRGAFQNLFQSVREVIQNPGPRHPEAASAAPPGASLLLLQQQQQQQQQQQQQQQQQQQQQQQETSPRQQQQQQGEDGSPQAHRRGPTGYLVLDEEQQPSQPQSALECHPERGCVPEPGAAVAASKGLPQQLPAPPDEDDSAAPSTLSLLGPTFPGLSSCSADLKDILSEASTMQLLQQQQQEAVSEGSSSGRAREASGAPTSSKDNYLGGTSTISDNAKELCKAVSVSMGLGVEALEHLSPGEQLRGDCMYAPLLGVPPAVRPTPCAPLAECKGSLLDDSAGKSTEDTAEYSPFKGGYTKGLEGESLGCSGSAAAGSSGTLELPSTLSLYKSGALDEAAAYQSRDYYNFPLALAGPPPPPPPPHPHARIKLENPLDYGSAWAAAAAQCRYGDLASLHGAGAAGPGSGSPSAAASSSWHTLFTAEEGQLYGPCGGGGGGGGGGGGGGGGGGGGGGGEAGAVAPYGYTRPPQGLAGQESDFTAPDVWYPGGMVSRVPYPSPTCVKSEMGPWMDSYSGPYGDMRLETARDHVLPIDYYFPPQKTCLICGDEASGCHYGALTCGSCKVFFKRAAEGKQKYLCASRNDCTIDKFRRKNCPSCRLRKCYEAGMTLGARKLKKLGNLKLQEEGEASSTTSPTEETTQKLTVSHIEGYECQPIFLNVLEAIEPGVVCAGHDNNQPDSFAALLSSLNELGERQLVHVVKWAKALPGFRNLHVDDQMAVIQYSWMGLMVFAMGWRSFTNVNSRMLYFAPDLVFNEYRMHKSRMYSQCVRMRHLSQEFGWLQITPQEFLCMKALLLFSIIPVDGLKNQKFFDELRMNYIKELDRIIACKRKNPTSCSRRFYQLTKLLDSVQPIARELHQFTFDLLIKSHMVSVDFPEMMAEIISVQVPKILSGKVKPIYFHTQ
Target sequence in this assay (Q96SW2 whole entry, looked up): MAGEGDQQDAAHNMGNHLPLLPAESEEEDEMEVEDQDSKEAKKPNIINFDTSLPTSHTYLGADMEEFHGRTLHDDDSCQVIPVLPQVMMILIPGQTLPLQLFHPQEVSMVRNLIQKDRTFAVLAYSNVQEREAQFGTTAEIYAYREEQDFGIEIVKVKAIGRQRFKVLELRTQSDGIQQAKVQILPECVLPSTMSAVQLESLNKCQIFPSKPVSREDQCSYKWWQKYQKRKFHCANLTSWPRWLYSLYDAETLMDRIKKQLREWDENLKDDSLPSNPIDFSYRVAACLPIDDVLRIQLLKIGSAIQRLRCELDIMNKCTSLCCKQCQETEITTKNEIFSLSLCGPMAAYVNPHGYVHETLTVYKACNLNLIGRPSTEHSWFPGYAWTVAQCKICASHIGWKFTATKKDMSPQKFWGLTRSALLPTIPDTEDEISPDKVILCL

[2] = molecular target: T1, Protein cereblon/Androgen receptor; experiment: Protac activity at CRBN/AR in human LNCaP cells assessed as AR degradation at 1 uM by Western blotting analysis relative to control; assay type: cell-based; in short: as §1
Target sequence in this assay (P10275 whole entry, looked up): as the sequence (P10275 whole entry, looked up) above
Target sequence in this assay (Q96SW2 whole entry, looked up): as the sequence (Q96SW2 whole entry, looked up) above

[3] = molecular target: T1, Protein cereblon/Androgen receptor; experiment: Protac activity at CRBN/AR in human LNCaP cells assessed as AR degradation at 10 uM by Western blotting analysis relative to control; assay type: cell-based; in short: as §1
Target sequence in this assay (P10275 whole entry, looked up): as the sequence (P10275 whole entry, looked up) above
Target sequence in this assay (Q96SW2 whole entry, looked up): as the sequence (Q96SW2 whole entry, looked up) above

LNCaP = experiment: Antiproliferative activity against human LNCaP cells assessed as reduction in cell viability after 6 days by CellTiter-Glo assay; assay type: functional; details: 144 h, time 6 day
In short: (§2)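 LNCaP seeded at 1.5 × 10³ and VCaP at 4 × 10³ cells per well in 96-well plates. Cells grown in IMDM with 10% FBS and antibiotic-antimycotic at 37 °C, 5% CO2, with DMSO as vehicle. IC50 from nonlinear regression of log(inhibitor) versus response.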

VCaP [4] = experiment: Antiproliferative activity against human VCaP cells assessed as reduction in cell viability after 6 days by CellTiter-Glo assay; assay type: functional; details: 144 h, time 6 day; in short: as §2
[5] = molecular target: T1, Protein cereblon/Androgen receptor; experiment: Protac activity at CRBN/AR in human LNCaP cells assessed as AR degradation after 24 hrs by Western blotting analysis; assay type: cell-based; in short: as §1
Target sequence in this assay (P10275 whole entry): as the sequence (P10275 whole entry, looked up) above
Target sequence in this assay (Q96SW2 whole entry): as the sequence (Q96SW2 whole entry, looked up) above

[6] = molecular target: T1, Protein cereblon/Androgen receptor; experiment: Protac activity at CRBN/AR in human LNCaP cells assessed as maximum degradation of AR by Western blotting analysis relative to control; assay type: cell-based; details: time 24.0 hrs; in short: as §1
Target sequence in this assay (P10275 whole entry, looked up): as the sequence (P10275 whole entry, looked up) above
Target sequence in this assay (Q96SW2 whole entry, looked up): as the sequence (Q96SW2 whole entry, looked up) above

[7] = molecular target: T1, Protein cereblon/Androgen receptor; experiment: Protac activity at CRBN/AR in human 22RV1 cells assessed as maximum degradation of AR at 1 uM by Western blotting analysis relative to control; assay type: cell-based; in short: as §1
Target sequence in this assay (P10275 whole entry, looked up): as the sequence (P10275 whole entry, looked up) above
Target sequence in this assay (Q96SW2 whole entry, looked up): as the sequence (Q96SW2 whole entry, looked up) above

[8] = molecular target: T1, Protein cereblon/Androgen receptor; experiment: Protac activity at CRBN/AR in human 22RV1 cells assessed as maximum degradation of AR-V7 splice variant at 10 uM by Western blotting analysis relative to control; assay type: cell-based; in short: as §1
Target sequence in this assay (P10275 whole entry, looked up): as the sequence (P10275 whole entry, looked up) above
Target sequence in this assay (Q96SW2 whole entry, looked up): as the sequence (Q96SW2 whole entry, looked up) above

[9] = molecular target: T1, Protein cereblon/Androgen receptor; experiment: Protac activity at CRBN/AR in human LNCaP cells assessed as AR degradation at 1 uM pretreated with protease inhibitor bortezomib by Western blotting analysis; assay type: cell-based; in short: as §1
[10] = molecular target: T1, Protein cereblon/Androgen receptor; experiment: Protac activity at CRBN/AR in human LNCaP cells assessed as AR degradation at 1 uM pretreated with neddylation inhibitor MLN4924 by Western blotting analysis; assay type: cell-based; in short: as §1
[11] = molecular target: T1, Protein cereblon/Androgen receptor; experiment: Protac activity at CRBN/AR in human LNCaP cells assessed as AR degradation at 1 uM after 4 hrs by Western blotting analysis relative to control; assay type: cell-based; in short: as §1
[12] = Metabolic stability in mouse liver microsomes assessed as compound remaining at 1 uM after 30 mins in presence of NADPH-regenerating system; assay type: ADME, Microsome; details: read-out: Stabilty
In short: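 Mouse liver microsomes at 0.5 mg protein/mL in 100 mM PBS, pH 7.4. Reaction started with NADPH-regenerating solution (1.3 mM NADP+, 3.3 mM glucose-6-phosphate, 0.4 U/mL G6PDH, 3.3 mM MgCl2). Incubated 30 min at 37 °C, stopped with ice-cold acetonitrile, centrifuged. Percent remaining reported as mean ± SD, n = 3.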

[13] = Tmax in ICR mouse at 5 mg/kg, ip by LC-MS/MS analysis; assay type: ADME, organism-based; details: in vivo
In short: (§3)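 Male ICR mice, 7 weeks old. Single dose of 5 mg/kg IV or IP in 5% DMSO, 52% PEG400, 3% Tween 80 in water, or 30 mg/kg PO in 20% PEG400 and 3% Tween 80 in water. Retro-orbital blood sampled over time. Plasma protein-precipitated with acetonitrile (1:10) and analysed by LC-MS/MS. Parameters from noncompartmental analysis of mean data, n = 3.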

[14] = Tmax in ICR mouse at 30 mg/kg, po by LC-MS/MS analysis; assay type: ADME, organism-based; details: in vivo; in short: as §3
[15] = Cmax in ICR mouse at 5 mg/kg, ip by LC-MS/MS analysis; assay type: ADME, organism-based; design: route intraperitoneal, dose 5 mg/kg; details: in vivo; in short: as §3
[16] = Cmax in ICR mouse at 30 mg/kg, po by LC-MS/MS analysis; assay type: ADME, organism-based; design: route oral, dose 30 mg/kg; details: in vivo; in short: as §3
[17] = Half life in ICR mouse at 5 mg/kg, iv by LC-MS/MS analysis; assay type: ADME, organism-based; details: in vivo; in short: as §3
[18] = Half life in ICR mouse at 5 mg/kg, ip by LC-MS/MS analysis; assay type: ADME, organism-based; details: in vivo; in short: as §3
[19] = AUCt in ICR mouse at 5 mg/kg, iv by LC-MS/MS analysis; assay type: ADME, organism-based; design: dose 5 mg/kg; details: in vivo; in short: as §3
[20] = AUCt in ICR mouse at 5 mg/kg, ip by LC-MS/MS analysis; assay type: ADME, organism-based; design: dose 5 mg/kg; details: in vivo; in short: as §3
[21] = AUCt in ICR mouse at 30 mg/kg, po by LC-MS/MS analysis; assay type: ADME, organism-based; design: dose 30 mg/kg; details: in vivo; in short: as §3
VCaP [22] = experiment: Antitumor activity against human VCaP cells xenografted in SCID mouse assessed as reduction in tumor growth at 30 mg/kg, ip administered once daily for 10 days and measured every 1 to 3 days post treatment by caliper method; assay type: functional, organism-based; details: time 10.0 day
In short: (§4)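 Male SCID mice (C.B-17/IcrCrj-scid) implanted subcutaneously in the right flank with 1.5×10⁷ VCaP cells mixed 1:1 with Matrigel. At about 130 mm³, mice dosed IP once daily for 10 days, vehicle 20% PEG400 + 3% Tween 80 in PBS. Tumours measured by caliper, volume = length × width² × 0.5. Body weight tracked alongside; Mann-Whitney U test, α = 0.01.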

[23] = Toxicity in SCID mouse xenografted with human VCaP cells assessed as loss of body weight at 30 mg/kg, ip administered once daily for 10 days and measured every 1 to 3 days post treatment; assay type: organism-based; details: in vivo, 240 h, time 10 day; in short: as §4
[24] = molecular target: T1, Protein cereblon/Androgen receptor; experiment: Protac activity at CRBN/AR in human LNCaP cells assessed as AR degradation at 0.1 to 10 uM Western blotting analysis relative to control; assay type: cell-based; details: dose 0.1-10 µM; in short: as §1
[25] = Half life in ICR mouse at 30 mg/kg, po by LC-MS/MS analysis; assay type: ADME, organism-based; details: in vivo, 30 mg/kg; in short: as §3

Row | Compound | Activity [1] [%] | Activity [2] [%] | Activity [3] [%] | CC50 (LNCaP) [nM] | CC50 (VCaP [4]) [nM] | remaining at 0.5 h, 1 µM [12] [%] | Tmax [13] [h] | Cmax [15] [ng/mL] | half-life [17] [h] | t1/2 [18] [h] | AUC(0-t) [19] [ng·h/mL] | AUCt [20] [ng·h/mL] | other results
1 | CC1(C)[C@H](NC(=O)c2ccc(N3CCN(C4CC5(CCN(C(=O)C6CCN(c7ccc8nnn(C9CCC(=O)NC9=O)c(=O)c8c7)CC6)CC5)C4)CC3)cc2)C(C)(C)[C@H]1Oc1ccc(C#N)c(Cl)c1 (stereo partly specified) | 85 | 93 | 95 | 98 | 44 | 96 | 0.03 | 2780 | 8.28 | 4.41 | 20700 | 1720 | DC50 [5]: 12.5 nM; Activity [6]: 93%; Activity [7]: 85%; Activity [8]: 34%; Activity [9]: inactive; Activity [10]: inactive; Activity [11]: 80%; Tmax ([14]; ICR, read-out: Tmax): 4 h; Cmax ([16]; ICR, read-out: Cmax): 110 ng/mL; AUC(0-t) ([21]; ICR): 530 ng·h/mL; Activity (VCaP [22]): Active; Activity [23]: Non-Toxic
2 | CN1C(=O)CCC(n2nnc3ccc(N4CCC(C(=O)N5CCC6(CC5)CC(N5CCN(c7ccc(C(=O)N[C@H]8C(C)(C)[C@H](Oc9ccc(C#N)c(Cl)c9)C8(C)C)cc7)CC5)C6)CC4)cc3c2=O)C1=O (stereo partly specified) |  |  |  |  |  |  |  |  |  |  |  |  | Activity [24]: inactive
3 | CC1(C)[C@H](NC(=O)c2ccc(N3CCN(CCOC4CCN(C(=O)C5CN(c6ccc7nnn(C8CCC(=O)NC8=O)c(=O)c7c6)C5)CC4)CC3)cc2)C(C)(C)[C@H]1Oc1ccc(C#N)c(Cl)c1 (stereo partly specified) | 82 | 86 | 90 | 762 | 57 | 92.6 | 1.67 | 2010 | 4.35 | 4.24 | 4490 | 7490 | Tmax ([14]; 30 mg/kg): 0.7 h; Cmax [16]: 20 ng/mL; t1/2 [25]: 19.7 h; AUCt [21]: 150 ng·h/mL

From ChEMBL document CHEMBL4706590, “Design and characterization of cereblon-mediated androgen receptor proteolysis-targeting chimeras” (Eur J Med Chem, 2020)
